A word on the AC50: it is the midpoint of the concentration-response curve, whichever way the signal moves.

Active and inactive are the calls of the source.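 How the source made its calls: active means compounds whose fitted half-maximal growth inhibition concentration is at most ten times the top tested dose; inconclusive means flat curve with 30 to 70% inhibition, or poor fit; inactive means the rest.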

The test system of one experiment is C. albicans CaCi-2 + fluconazole, Alamar Blue growth, 48 h. Nature of the experiment: C. albicans growth inhibition with fluconazole, confirmation, CaCi-2, fluconazole present, retest, powder, set 6 (AID 504502).
Details: not given
A digest of the protocol:
(§1)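 System: fluconazole-resistant Candida albicans strain CaCi-2; Times: 48 h growth at 37 °C, 2 h dye step; Technique: Alamar Blue fluorescence at 1:200 final, excitation 544 nm, emission 590 nm; Benchmarks: geldanamycin positive control.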
In the case of `O=C(Cn1c2ccc(F)cc2c2nc3n(c(=O)c21)CCS3)N1CCCC1`, the AC50 was 298 nM. Same read-out and setting: with `O=C(Cn1c2ccccc2c2nc3n(c(=O)c21)CCS3)N1CCC(F)(F)CC1` the figure was 1470 nM; with `COC(=O)Cn1nc(-c2cccc(F)c2)c2ccccc21`, 1170 nM; with `COC(=O)Cn1nc(-c2cccc(OC)c2)c2ccccc21`, 348 nM.

On to `O=C(Cn1c2ccccc2c2nc3n(c(=O)c21)CCS3)N1CCCC1`, for which the AC50 was 795 nM.

With `COC(=O)Cn1c2ccc(F)cc2c2nc3n(c(=O)c21)CCS3`, the AC50 is 2080 nM. On the same count and under the same terms, as for `O=C(Cn1c2ccccc2c2nc3n(c(=O)c21)CCS3)N1CCCCC1`, the figure is 1250 nM. The same measure, in the same setting: with `COC(=O)Cn1nc(C2CCCCC2)c2ccccc21` the figure was 1800 nM; with `O=C(Cn1c2ccccc2c2nc3n(c(=O)c21)CCS3)N1CC=CC1`, 821 nM.

For `O=C(Cn1c2ccc(F)cc2c2nc3n(c(=O)c21)CCS3)N1CCC(F)(F)C1`, the AC50 was 717 nM.

`O=C(Cn1c2ccc(F)cc2c2nc3n(c(=O)c21)CCS3)N1CC=CC1`: the AC50 is 276 nM. Take `O=C(Cn1c2ccccc2c2nc3n(c(=O)c21)CCS3)N1CCC(F)(F)C1`: the AC50 is 3700 nM. In the case of `COC(=O)Cn1nc(-c2cccc(C)c2)c2ccccc21`, the AC50 was 646 nM.

`O=C(Cn1c2ccc(F)cc2c2nc3n(c(=O)c21)CCS3)N1CCC(F)(F)CC1`: the AC50 was 391 nM. Regarding `CN1CCN(C(=O)Cn2c3ccccc3c3nc4n(c(=O)c32)CCS4)CC1`, the AC50 was 4740 nM.

Tested on in another experiment: not listed separately
The description is as above. Particulars: C. albicans CaCi-2 + fluconazole, Alamar Blue growth, 48 h; at 12 µM (top of the series). A digest of the protocol:
as §1
(In general: Resazurin is reduced to fluorescent resorufin, in cell work by metabolically active cells.)
Take `O=C(O)Cn1c2ccccc2c2nc3n(c(=O)c21)CCS3`: the activity change, negative = inhibition is -8.34% (inactive). Same read-out and setting: with `CCc1nn(CC(=O)OC)c2ccccc12` the figure was 6.18% (inactive); with `COC(=O)n1nc(-c2ccccc2)c2ccccc21`, 10.4% (inactive).

Regarding `COC(=O)Cn1nc(-c2ccccc2)c2cccnc21`, the activity change, negative = inhibition is -41.1% (inactive). Same read-out and setting: as for `O=C(O)Cn1c2ccc(F)cc2c2nc3n(c(=O)c21)CCS3`, the figure is 0.059% (inactive); as for `CC1(O)CN(C(=O)Cn2c3ccccc3c3nc4n(c(=O)c32)CCS4)C1`, -0.117% (inactive).

As for `COC(=O)Cn1nc(C2CC2)c2ccccc21`, the activity change, negative = inhibition was 0.132% (inactive). Take `COC(=O)Cn1nc(-c2cnco2)c2ccccc21`: the activity change, negative = inhibition was -10.5% (inactive).

Turning to `COC(=O)Cn1nc(C(C)(C)C)c2ccccc21`, the activity change, negative = inhibition is 3% (inactive). On the same count and under the same terms, with `COC(=O)Cn1nc(-c2cccnc2)c2ccccc21` the figure was -23.4% (inactive); with `CC1CCN(CCn2c3ccccc3c3nc4n(c(=O)c32)CCS4)CC1`, -9.05% (inactive).

For the origin of these results see PubChem BioAssay AID504502 (Broad Institute, 2011).
